Cneo AK release = Cryptococcus neoformans lysis via adenylate kinase release; C. neoformans lysis, adenylate kinase release luminescence, 4 h; normalised: neutral wells 0, clomiphene wells 100; lysis activity, % at 15 µM; 360,000 compounds, 0.2% hits; AID 651654;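 active = mean lysis activity across replicates of at least 80%, whatever share of replicates individually reach that level; inactive = mean lysis activity below 80%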
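Material: C. neoformans cells; Schedule: 4 h static compound exposure, 37 °C, read 1 h post-reagent; Measured by: adenylate kinase release luminescence; Read-out: signal increase indicating cell lysis; Controls: Clomiphene as positive lysis control.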
Ecoli rRNA inh = inhibitors of bacterial rRNA selective over humanized ribosomes | E. coli WT GFP vs humanized-ribosome RFP mutants, fluorescence, 24 h; stronger effect = lower value; DMSO median 0, no signal -100 | GFP signal change (wild-type ribosome), % (no concentration beside the values) | 350,000 compounds, 1.6% hits | AID 720706;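 active = significant combined selectivity score with lowered wild-type GFP, culture density cut under 30%, mutant RFP and density less affected; inactive = any of these conditions unmet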
CFTR F508del cor = CFTR F508del correction in bronchial cells | CFBE cells, YFP halide quenching; stimulated with forskolin plus potentiator P3; % fluorescence drop versus neutral controls | activity (quench increase), % at 7.58 µM | 350,000 compounds, 0.36% hits | AID 720511;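 active = mean added fluorescence quench of at least 8% versus neutral control, with both replicates also reaching 8%; inconclusive = only one of the mean or replicate conditions met; inactive = mean below 8% and not both replicates reaching 8%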;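 note: cells transiently co-express mutant CFTR-F508del with the halide-sensitive YFP; corrector assay measuring rescue of mutant channel to the surface after 24 h compound exposure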
CaV13 FRET inh = Disruptors of the CACNA1D IQ motif to Ca2+-dependent inactivation inhibitor domain association, primary screening, Förster resonance energy transfer in intact living …; HEK cells, CFP/YFP FRET ICDI-IQ, plate reader, 10 min; percent FRET-ratio fall versus neutral wells; inhibition, % at 12.3 µM; 340,000 compounds, 0.098% hits; AID 743397;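 active = mean replicate inhibition of at least 30% and at least 1% of replicates passing that level; inconclusive = only one of the two criteria is met; inactive = neither criterion is met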
Hits are given with their value; . = inactive; ? = inconclusive; / = not tested or not shown; + = active, no number. In the library only some 1.7% were active in any assay of this set; here they are far more common.

SMILES | Cneo AK release | Ecoli rRNA inh | CFTR F508del cor | CaV13 FRET inh
COc1ccc(COC(=O)C2=C(C)NC(=O)NC2c2ccc(O)c(OC)c2)cc1 (stereo not drawn) | . | -21.8 | . | .
COc1cc(/C=C/C(=O)OCN2C(=O)c3ccccc3C2=O)ccc1OC(F)F | . | . | . | /
C[C@H]1CN(C)C(=O)c2cc(N)ccc2O[C@H]1CN(C)C(=O)OC(C)(C)C | / | . | / | /
Cc1ccc(NC(=O)COc2cccc(/C=C3\SC(=S)N(CCC(=O)O)C3=O)c2)cc1Cl | / | . | . | .
c1ccc(CSc2ncnc3c2oc2ccccc23)cc1 | . | / | / | /
COc1ccc(NC(=O)Nc2ccc3c(c2)C(=O)N([C@@H](C)CO)C[C@@H](C)[C@H](CN(C)C(=O)Nc2cccc4ccccc24)O3)cc1 | . | . | . | /
O=C(Cn1ncc(Cl)c(Cl)c1=O)Nc1ccc2c(c1)OCO2 | . | . | . | .
N#Cc1c(N)[nH]c(C(=O)c2ccccc2)c1-c1ccc(Cl)cc1 | / | -44.1 | . | .
COc1ccccc1NC(=O)Nc1nn(C)c2cccc(N(C)C)c12 | / | -30.3 | . | .
C[C@@H]1CCCCO[C@H](CN(C)C(=O)Nc2ccc(F)cc2)[C@H](C)CN([C@@H](C)CO)C(=O)c2cc(NS(=O)(=O)c3ccc(Cl)cc3)ccc2O1 | 94 | . | . | /
COC(=O)c1sc(-c2ccccc2)cc1NC(=O)C1CC1 | / | -26.7 | . | .
COc1ccc(NC(=O)Nc2ccc3c(c2)[C@@H]2C[C@H](CC(=O)N(C)C)O[C@@H](CO)[C@@H]2O3)cc1 | . | . | . | /
O=C(NCCc1cccs1)c1ccc(CS(=O)Cc2ccc(Cl)cc2)o1 (stereo not drawn) | . | -24 | . | .
CC1CC(C)CN(C(=O)/C=C/c2ccc([N+](=O)[O-])s2)C1 (stereo not drawn) | . | -29 | . | .
Cc1cc(Cl)ccc1OCCCC(=O)NN | . | . | . | .
CO[C@@H]1CN(C)C(=O)c2ccc(NS(=O)(=O)c3cccc(C)c3)cc2OC[C@H](C)NC[C@@H]1C | . | . | . | /
COc1ccc([C@H]2CC(=O)C=C(c3c(OC)cccc3OC)C2)cc1 | . | . | 11 | .
CCC(=O)N[C@H]1C=C[C@H](CC(=O)NCC2CCCCC2)O[C@@H]1CO | 88.9 | . | . | /
Cc1ccc(S(=O)(=O)N2CCOCC2)cc1NC(=O)CSc1n[nH]c(N)n1 | / | . | 17.7 | .
C#CC[N+](C)(C)CCN1C(=O)C2C(c3ccccc3)C=CC(c3ccccc3)C2C1=O (stereo not drawn) | / | . | . | .
Cc1ccc(OCc2ccc(C(=O)NN)o2)cc1C | . | -32 | . | .
O=C(CSc1nccc(=O)[nH]1)N1c2ccccc2CCc2ccccc21 | . | -34.2 | . | .
COc1ccccc1C(=O)Nc1onc(C)c1C#N | / | . | 18 | .
O=C(NCc1cccs1)c1ccc(CS(=O)Cc2ccc(Cl)cc2)o1 (stereo not drawn) | . | . | . | .
CC1(Oc2cccc(F)c2)CCN(Cc2ccc3ccccc3c2)C1 (stereo not drawn) | . | . | . | .
SMILES | Cneo AK release | Ecoli rRNA inh | CFTR F508del cor | CaV13 FRET inh
O=C(NNC(=O)c1cc(-c2ccccc2)nc2ccccc12)c1csc(N2CCOCC2)n1 | / | -37.2 | . | .
COc1cccc(S(=O)(=O)Nc2ccc3c(c2)[C@@H]2C[C@@H](CC(=O)O)O[C@@H](CO)[C@@H]2O3)c1 | . | . | . | /
O=C(c1ccccc1)C1C(c2ccccc2)C1[N+](=O)[O-] (stereo not drawn) | . | . | . | .
COc1cc(OC)c(C(=O)OCC(=O)Nc2cccc(S(=O)(=O)NC3=NCCCCC3)c2)cc1OC | . | / | . | .
Cc1nnc(SCc2ccc(Cl)c(Cl)c2)s1 | / | / | / | .
O=C(Nc1ccc(Nc2ccccc2)cc1)c1ccc(Cl)cc1[N+](=O)[O-] | . | -27.4 | . | .
CN(C(=O)c1ccc(COc2ccccc2Cl)o1)c1ccccc1 | . | . | . | .
CCOC(=O)CCCNC(=O)CCNC(=O)c1ccc(OC)cc1 | . | / | / | .
CN(C)/C=N/c1nc2ccc3c(c2s1)CCCC3 | . | -26 | . | .
